# Most compounds without a hit are left out; they make up all but 2.1% or so of the library.
# CCR6 antagonist – CCR6 (human) receptor antagonism; P51684; CHO-K1 CCR6 PathHunter beta-arrestin, luminescence, CCL20-stimulated; inhibition, % at 20 µM; actives 0.49% (n = 340,000); AID 493098;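 active = compounds whose inhibition of the agonist-driven luminescence signal at 20 µM reaches about 50%, limit read from the data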;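 also: cells stimulated with CCL20 at 14 nM final; plate controls were DMSO with CCL20 for no effect and DMSO without agonist for full effect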
# CXCR6 block – blocks human CXCR6 beta-arrestin recruitment; actives 0.36% (n = 360,000); O00574; AID 602244; inhibition, % at 20 µM; CHO-K1 PathHunter CXCR6 beta-arrestin, luminescence; in the data active = inhibition above about 34%, passing the limit was not always enough;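 also: antagonist mode with CXCL16 agonist at 10 nM final; 0% = 10 nM CXCL16 with DMSO and 100% = unstimulated wells without agonist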
# APJ ag – agonists of human APJ apelin receptor | CHO-K1 APJ PathHunter beta-arrestin, luminescence; 0% DMSO wells, 100% apelin | activation, % at 20 µM | AID 2520 | actives 0.11% (n = 330,000);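 active = activation more than six SD over the plate average, tested at 20 µM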;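 also: 0% = DMSO alone and 100% = apelin-13 at 10 nM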
#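 Test system: CHO-K1 APJ beta-arrestin complementation cell line. Amount: cell density 1000 per well. Controls: DMSO negative, 10 nM Apelin-13 positive. Signal: luminescent beta-gal fragment complementation, chemiluminescent substrate. Read-out basis: agonist-driven arrestin binding to APJ. Timing: compound stimulation 90 min at 25 °C, detection 60 min.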
# EBI2 block – blocks human EBI2 receptor beta-arrestin signaling. P32249. EBI2 beta-arrestin recruitment, luminescence, 7a,25-OHC stimulated. inhibition, % at 5 µM. actives 0.81% (n = 360,000); in the data active = inhibition above about 38%;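 also: enzyme fragment complementation signal reports receptor beta-arrestin coupling in cells; 0% = agonist plus DMSO wells and 100% = wells without agonist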
# HTR2A ag – activates the mouse 5-HT2A serotonin receptor; P35363; CHO-K1 mHTR2A beta-arrestin complementation, luminescence; percent of 30 µM serotonin response; activation, % at 7.6 µM; actives 0.66% (n = 360,000); AID 624169;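 active = activation above a run cutoff, the mean activation of all tested compounds plus 3 SD, cut at about 14% in these data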;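 also: 0% = plate median of compound wells and 100% = 30 µM serotonin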
# APJ antagonist – antagonists of human APJ apelin receptor | P35414 | CHO-K1 APJ beta-arrestin complementation, luminescence | inhibition, % at 20 µM | actives 0.32% (n = 330,000) | AID 2521;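 active = inhibition above about 40% at 20 µM, limit read from the data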;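 also: cells challenged with 10 nM apelin-13 agonist together with compound; plate controls were apelin-13 plus DMSO wells for no effect and DMSO wells lacking apelin-13 for full effect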
# MOR ag counter – OPRM1 agonism in mouse HTR2A counterscreen; actives 5.3% (n = 2,300); activation, % at 9.3 µM; shares compounds with HTR2A ag; U2OS OPRM1 beta-arrestin PathHunter, luminescence; DMSO 0%, DAMGO 9.3 µM 100%;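 active = mean activation above the mean of DMSO-only wells plus 3 SD, cut at about 0.5% in these data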
# Target sequence (P35372 whole entry, looked up): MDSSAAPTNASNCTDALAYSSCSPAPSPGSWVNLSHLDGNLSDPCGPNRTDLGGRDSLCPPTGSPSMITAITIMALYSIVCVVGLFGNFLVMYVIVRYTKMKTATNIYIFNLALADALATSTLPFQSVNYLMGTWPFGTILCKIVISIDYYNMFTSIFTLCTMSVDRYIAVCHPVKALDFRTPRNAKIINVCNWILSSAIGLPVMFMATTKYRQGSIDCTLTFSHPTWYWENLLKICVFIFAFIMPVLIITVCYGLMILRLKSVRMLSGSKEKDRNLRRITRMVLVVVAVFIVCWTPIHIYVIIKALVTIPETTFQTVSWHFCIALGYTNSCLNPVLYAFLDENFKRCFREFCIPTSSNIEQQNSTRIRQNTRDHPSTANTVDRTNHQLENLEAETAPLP
# HTR2A ag conf – confirmation of mouse HTR2A serotonin receptor agonists; shares compounds with HTR2A ag; CHO-K1 PathHunter beta-arrestin recruitment, luminescence; DMSO 0%, 30 µM serotonin 100%; activation, % at 7.6 µM; actives 19% (n = 2,300); AID 624381;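 active = mean activation across triplicates above the hit threshold derived in the original primary screen, cut at about 15% in these data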
# Numbers without * were called inactive; . = no result shown; ! = not active in a repeat.
SMILES,CCR6 antagonist,CXCR6 block,APJ ag,EBI2 block,HTR2A ag,APJ antagonist,MOR ag counter,HTR2A ag conf
COc1ccc(Nc2nc(N3CCN(C)CC3)nc3ccccc23)c(OC)c1,26,9,0,3,16*,-6,0,19*
Oc1ccccc1-c1nnc(SCCN2CCOCC2)n1Cc1ccccc1,-6,6,0,4,1,13,.,.
COc1ccc(NS(=O)(=O)c2cc([N+](=O)[O-])ccc2NN=Cc2ccccc2OCC(=O)O)cc1,38,30,-7,13,-3,36,.,.
CCCC[C@@H]1CNC(=O)C(=O)N1CCc1cc(C(F)(F)F)cc(C(F)(F)F)c1,-6,-2,0,-1,15*,14,0,-2
Cn1c(=O)n(/N=C/c2ccccc2)c2ccccc21,5,-18,1,-6,2,9,.,.
COc1ccc(-c2cn(/N=C/c3ccc(Cl)cc3Cl)c(N)n2)cc1,-16,4,0,4,-3,-28,.,.
CCN(CC(=O)NCc1ccc(F)cc1)C(=O)c1ccc(C(=O)c2ccccc2)cc1,5,-5,-2,1,2,11,.,.
CCOc1ccc(NC(=O)c2ccccc2NC(=O)CN(C)CC(=O)Nc2ccc(C)cc2)cc1,-8,11,-1,3,-1,2,.,.
CCc1cccc(C)c1NC(=O)CC(C)(C)CC(=O)O,9,-12,-3,0,18*,-1,0,-3
COc1cccc2sc(N(CCN(C)C)C(=O)c3ccc(S(=O)(=O)N4CCCC4)cc3)nc12,17,-3,-4,-5,-8,18,.,.
CCC(Sc1nc2ccc(N)cc2s1)C(=O)Nc1nccs1 (stereo not given),-3,4,-1,-13,1,4,.,.
CN(C)c1ccc(C2CC(=O)NC3=C2C(=O)CC(C)(C)C3)cc1 (stereo not given),-5,-6,2,-6,2,15,.,.
O=C(N/N=C/c1ccc(OC(=O)c2ccccc2)c([N+](=O)[O-])c1)c1ccc(O)cc1,-28,18,-1,-29,16*,13,-1,-6
COc1ccc(-n2cc(CN3CCC(OC)CC3)c(-c3cccc(F)c3)n2)cc1,4,8,-4,-12,0,1,.,.
COc1cccc(-n2cc(CNCc3cn(C)nc3-c3ccccc3F)cn2)c1,-1,-3,-3,4,30*,-5,0,97*
CNC(=O)C1CCN(S(=O)(=O)c2c(C)noc2/C=C/c2ccc(OC)cc2)CC1,-4,-9,0,-3,20*,-8,0,-4
COc1cc(/C=N/NC(=O)c2ccc(F)cc2)ccc1OC(=O)c1ccco1,-5,-4,2,-12,1,-25,.,.
Cc1ccc2c(cnn2C(=O)CCC(=O)NCc2ccccc2Cl)c1,4,1,-2,-2,19*,9,0,-1
O=C(O)c1ccccc1Nc1cccc(C(F)(F)F)c1,-1,-1,-2,0,-1,6,.,.
O=C(NCCc1ccccc1)C1CCCN(c2ncnc3c2nc2n3CCCCC2)C1 (stereo not given),12,-3,-3,-2,15*,-40,-1,-5
CCOC(=O)N1CCN(C(=O)COc2ccc([N+](=O)[O-])cc2)CC1,14,1,0,28,5,-8,.,.
COCCC(=O)N1CCC(C(=O)Nc2ccc(Oc3ccccc3)nc2)CC1,4,5,2,1,3,19,.,.
O=[N+]([O-])c1cc(-c2nnc(Nc3ccc(O)cc3)c3ccccc23)ccc1N1CCOCC1,26,6,9,6,31*,16,0,21*
O=C(NC(=S)Nc1ccc(N2CCOCC2)cc1)c1ccc(Cl)cc1,-4,-2,3,6,-2,-4,.,.
CC(=O)Nc1ccc(Nc2nc(C)c([N+](=O)[O-])c(N(C)c3ccccc3)n2)cc1,16,6,-1,-8,25*,5,0,-5
SMILES,CCR6 antagonist,CXCR6 block,APJ ag,EBI2 block,HTR2A ag,APJ antagonist,MOR ag counter,HTR2A ag conf
O=C(Cc1cccs1)NNC(=S)NCc1ccco1,-8,5,-3,-5,15*,9,-1,-3
Oc1ccc(C2CNCCc3c2cc(O)c(O)c3Cl)cc1 (stereo not given),7,2,1,-6,34*!,10,0,145*
CC1CC(C)CN(C(=O)c2ccc(Br)c(S(=O)(=O)N3CCOCC3)c2)C1 (stereo not given),10,0,-4,0,3,13,.,.
O=C1[C@@H](Oc2ccccc2)[C@@H](c2ccccc2)N1c1cccnc1,5,3,.,2,-2,.,.,.
COc1ccc(S(=O)(=O)N2CCC(N3CCN(Cc4ccccc4)CC3)CC2)cc1,-9,2,-2,-5,22*,-4,-1,42*
C=CCCC(=O)Nc1ccc(Br)cn1,13,-2,-2,0,2,2,.,.
CC(=O)N1CCOc2cc(S(=O)(=O)N3CCN(c4ccccc4)CC3)c(Cl)cc21,7,0,-4,-6,25*,-4,-1,-5
CCOC(=O)c1sc2nc(SCC(=O)N(CC)CC)n(CCCN3CCCC3=O)c(=O)c2c1C,2,4,1,1,-6,17,.,.
O=S1(=O)CCN(C(CO)c2ccccc2)CC1 (stereo not given),7,-1,2,-15,-1,6,.,.
Cc1ccc(C)c(N2N=C(C(=O)Nc3cccnc3)CCC2=O)c1,15,-4,-6,-3,15*,14,-1,-2
COc1ccccc1Nc1nc(N2CCOCC2)nc(N2CCOCC2)n1,5,2,-5,8,16*!,12,0,1
O=c1c(CN2CCN(c3cccc(Cl)c3)CC2)coc2c(Cl)cc(Cl)cc12,20,9,-5,2,16*,5,0,4
Cc1ccc(S(=O)(=O)NCC(=O)N2CCCC2)cc1,2,4,-2,-16,7,8,.,.
CCCCN(C(=O)CCC(=O)Nc1cc(C)on1)C(C(=O)NC1CCCC1)c1cccc(OC)c1 (stereo not given),19,0,-2,7,14*,-12,-1,-5
CCC(=O)N1CCCC(C)(C(=O)Nc2ccc(C)c(C)c2)C1 (stereo not given),.,-1,.,-1,17*,.,0,-1
Cc1nc2c(nnn2Cc2c(Cl)cccc2Cl)c(=O)[nH]1,15,-4,-1,2,19*,0,0,5
COc1ccc([C@H]2CC(=O)C=C(c3ccc4[nH]ccc4c3)C2)cc1OC,10,2,-3,20,0,0,.,.
O=C(Cn1cnc2ccccc2c1=O)N1CCN(Cc2ccc3c(c2)OCO3)CC1,-3,5,-2,2,15*,-8,-1,47*
CN1C(=O)C(CC(=O)NC2CCCCC2)SC1=Nc1ccccc1 (stereo not given),0,-11,-2,-11,23*,-2,-1,-3
Nc1ccc(C#Cc2ccc3sc4ccccc4c(=O)c3c2)cc1,4,1,8,19,-3,-14,.,.

# Bioassay records as filed in PubChem BioAssay.
